Tests used:
[1] = Antiproliferative activity against human U937 cells after 48 hrs by MTT assay; format: functional, cell-based; conditions: U-937, 48 h
Outline: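 Human promonocytic U-937 cells exposed to compound for 48 h, then MTT added as an indirect viability read-out via mitochondrial activity. IC50 taken as the concentration reducing viability to 50% of mock-treated cells. Values averaged from at least three independent runs, each with eight replicates, with standard errors; n gives the number of independent runs.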

[2] = Cytotoxicity against human U937 cells assessed as cell viability at antiproliferative IC50 after 48 hrs by trypan exclusion assay; format: functional, U-937

Row | Structure (SMILES) | IC50 [1] [µM] | Activity [2] [%]
1 | Cn1cc(C2=C(c3ccccc3)CNC2=O)c2ccccc21 | > 100 | 
2 | COc1cc2c3c(c4cc(OC)c(OC)cc4c2cc1OC)C(=O)NC3 | > 100 | 
3 | COc1cc2c3c(c4c5ccccc5n(C)c4c2cc1OC)C(=O)NC3 | 48 | 
4 | COc1cc(C2=C(c3ccccc3)CNC2=O)cc(OC)c1OC | 33 | 
5 | COc1ccc(C2=C(c3cn(C)c4ccccc34)CNC2=O)cc1OC | > 100 | 
6 | COc1cc(C2=C(c3ccccc3)C(=O)NC2)cc(OC)c1OC | 84 | 
7 | COc1ccc(C2=C(c3cn(C)c4ccccc34)C(=O)NC2)cc1OC | 10 | 61
8 | COc1ccc(C2=C(c3ccc(OC)c(OC)c3)C(=O)NC2)cc1OC | 57 | 
9 | COc1cc(C2=CC(=O)NC2)cc(OC)c1OC | > 100 | 
10 | COc1cc(C2=C(c3cc(OC)c(OC)c(OC)c3)C(=O)NC2)cc(OC)c1OC | 11 | 51
11 | Cn1cc(C2=CC(=O)NC2)c2ccccc21 | > 100 | 
12 | COc1ccc(C2=C(c3ccc(OC)cc3)C(=O)NC2)cc1 | 13 | 
13 | COc1cc(C2=C(c3cn(C)c4ccccc34)C(=O)NC2)cc(OC)c1OC | 38 | 
14 | COc1ccc(C2=CC(=O)NC2)cc1OC | > 100 | 

Source: ChEMBL document CHEMBL3871300, “Synthesis and evaluation of the anti-proliferative activity of diaryl-3-pyrrolin-2-ones and fused analogs” (Bioorg Med Chem Lett, 2017)
